The results in this text go back to ChEMBL document CHEMBL5360632, “Quinazolinone Compounds Have Potent Antiviral Activity against Zika and Dengue Virus” (J Med Chem, 2023).

Data set [1] deals with dengue virus type 3. In words: Antiviral activity against Dengue virus serotype 3 7431 infected in Vero cells assessed as inhibition of viral replication pretreated for 2 hrs followed by replacement with fresh medium containing compound and measured after 48 hrs by MTT assay. The note with it: Dengue virus, 7431, Vero. The class given is functional, organism-based. The essentials:
(§1)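 Monolayers of 2 × 10^4 cells/well in DMEM with 2% FBS. Infected at 0.1 MOI together with compound for 2h. Wells washed with PBS, then fresh medium with compound added in duplicate and incubated 48h at 37 °C. Supernatant titred by end-point dilution: half-log dilutions on Vero monolayers in quadruplicate for 5–7 days, CPE by microscope then MTT. TCID50 compared with untreated; EC50 from dose-response fit of ≥2 independent experiments.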
For orientation: Formazan colour is commonly taken as a measure of viable cells.

Data set [2] deals with Zika virus. The experiment in a line: Antiviral activity against ZIKV FLR infected in Vero cells assessed as inhibition of viral replication by measuring reduction in cytopathic effect at >=3 uM preincubated with compounds for 2 hrs followed by replacement with fresh media containing compounds and measured after 48 hrs by MTT assay relative to control. Set-up: scale not given: the % may be the effect or the level left. The class given is functional. The conditions noted are these: time 50 hrs. The essentials:
as §1
A general note: Protection from cytopathic effect is a common read-out in antiviral testing.

Data set [3] relates to Zika virus. In words: Antiviral activity against ZIKV FLR infected in Vero cells assessed as reduction in capsid protein level at 1 to 3 uM incubated for 48 hrs by Western blot analysis. Type of data set: functional, organism-based. The note with it: dose 1-3 µM. The essentials: (§2)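 8 × 10^5 Vero cells infected at MOI 0.1 for 2h. Virus removed and cells cultured 48h in fresh medium with 2% FBS plus compound. Cells lysed in ice-cold RIPA buffer and equal total protein separated by SDS-PAGE, then transferred to PVDF. Probed with antibodies to ZIKV NS3, capsid and NS5, with β-actin as loading reference.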
(A western blot detects proteins with antibodies after separation by electrophoresis.)

Data set [4] relates to Zika virus. In words: Antiviral activity against ZIKV FLR infected in human U87 cells assessed as inhibition of viral replication at 3 uM pretreated with compounds for 2 hrs followed by replacement with fresh medium containing compound and measured after 48 hrs by MTT assay relative to control. The conditions noted are these: U-87 MG, time 50 hrs. Type of data set: functional. The essentials:
as §1

Data set [5] relates to U-87 MG. The experiment in a line: Cytotoxicity against human U87 cells assessed as reduction in cell viability. The class given is toxicity, cell-based. The conditions noted are these: u-87mg atcc.
The test system of data set [6] is Zika virus. In words: Antiviral activity against ZIKV FLR infected in human U87 cells assessed as inhibition of viral replication pretreated with compounds for 2 hrs followed by replacement with fresh medium containing compound and measured after 48 hrs by MTT assay. Type of data set: functional, organism-based. The conditions noted are these: U-87 MG. The essentials: as §1

Data set [7] has as its system Zika virus. The experiment in a line: Antiviral activity against ZIKV FLR infected in Vero cells assessed as inhibition of viral replication by measuring reduction in cytopathic effect at 1 uM preincubated with compounds for 2 hrs followed by replacement with fresh media containing compounds and further incubated for 48 hrs in presence of 1 mM GSH by MTT assay. The class given is functional, organism-based. The conditions noted are these: time 50.0 hrs. The essentials: as §1

For data set [8], the system named is Zika virus. The experiment in a line: Antiviral activity against ZIKV HN16 infected in Vero cells assessed as inhibition of viral replication by measuring reduction in cytopathic effect preincubated with compounds for 2 hrs followed by replacement with fresh media containing compounds and measured after 48 hrs by MTT assay. The class given is functional, organism-based. The essentials:
as §1

Data set [9] deals with Zika virus. In words: Antiviral activity against ZIKV FLR infected in human U87 cells assessed as inhibition of viral replication at 1 uM pretreated with compounds for 2 hrs followed by replacement with fresh medium containing compound and measured after 48 hrs by MTT assay relative to control. The class given is functional. The conditions noted are these: U-87 MG, time 50 hrs. The essentials:
as §1

For data set [10], the system named is Zika virus. In words: Antiviral activity against ZIKV FLR infected in Vero cells assessed as inhibition of viral replication by measuring reduction in cytopathic effect at 0.3 uM preincubated with compounds for 2 hrs followed by replacement with fresh media containing compounds and measured after 48 hrs by MTT assay relative to control. The class given is functional. Set-up: scale not given: the % may be the effect or the level left. The conditions noted are these: time 50 hrs. The essentials: as §1

For data set [11], the system named is Zika virus. The experiment in a line: Antiviral activity against ZIKV FLR infected in Vero cells assessed as reduction in NS3 viral protein level at 1 to 3 uM incubated for 48 hrs by Western blot analysis. Type of data set: functional, organism-based. The conditions noted are these: dose 1-3 µM. The essentials:
as §2

In data set [12] the test system is Zika virus. In words: Antiviral activity against ZIKV FLR infected in Vero cells assessed as inhibition of viral replication by measuring reduction in cytopathic effect at 10 uM preincubated with compounds for 2 hrs followed by replacement with fresh media containing compounds and measured after 48 hrs by MTT assay relative to control. The class given is functional. The conditions noted are these: time 50 hrs. The essentials: as §1

In data set [13] the test system is Zika virus. In words: Antiviral activity against ZIKV FLR infected in human U87 cells assessed as inhibition of viral replication at 10 uM pretreated with compounds for 2 hrs followed by replacement with fresh medium containing compound and measured after 48 hrs by MTT assay relative to control. Type of data set: functional. The conditions noted are these: U-87 MG, time 50 hrs. The essentials:
as §1

For data set [14], the system named is Zika virus. The experiment in a line: Antiviral activity against ZIKV FLR infected in Vero cells assessed as reduction in viral titer at 1 uM preinoculated virus for 2 hrs with cells followed by washout of unattached viruses and further incubated with compound for 48 hrs by MTT assay relative to control. Type of data set: functional. Further details: scale not given: the % may be the effect or the level left. The essentials:
(§3)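 Cells inoculated with 0.1 MOI virus for 2h, then unattached virus removed by PBS wash. Compound at 1 μM added either right after washout (0h-posttreatment) or 2h after washout (2h-posttreatment). Incubated to 48h at 37 °C, then supernatant TCID50 determined by end-point dilution with CPE/MTT read-out in quadruplicate on Vero cells, relative to untreated.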

The test system of data set [15] is Zika virus. The experiment in a line: Antiviral activity against ZIKV FLR infected in human U87 cells assessed as inhibition of viral replication at 0.3 uM pretreated with compounds for 2 hrs followed by replacement with fresh medium containing compound and measured after 48 hrs by MTT assay relative to control. Type of data set: functional. The conditions noted are these: U-87 MG, time 50 hrs. The essentials: as §1

The subject of data set [16] is Zika virus. In words: Antiviral activity against ZIKV FLR infected in Vero cells assessed as inhibition of viral replication by measuring reduction in cytopathic effect at 1 uM preincubated with compounds for 2 hrs followed by replacement with fresh media containing compounds and measured after 48 hrs by MTT assay relative to control. Type of data set: functional. The conditions noted are these: time 50 hrs. The essentials: as §1

For data set [17], the system named is Zika virus. In words: Antiviral activity against ZIKV FLR infected in Vero cells assessed as reduction in NS5 viral protein level at 1 to 3 uM incubated for 48 hrs by Western blot analysis. The class given is functional, organism-based. The conditions noted are these: dose 1-3 µM. The essentials: as §2
For data set [18], the system named is Zika virus. The experiment in a line: Antiviral activity against ZIKV FLR infected in mosquito C6/36 cells assessed as inhibition of viral replication pretreated with compounds for 2 hrs followed by replacement with fresh medium containing compound and measured after 48 hrs bt MTT assay. Type of data set: functional, organism-based. The essentials:
as §1

Data set [19] deals with Zika virus. In words: Antiviral activity against ZIKV FLR infected in Vero cells assessed as inhibition of viral replication by measuring reduction in cytopathic effect preincubated with compounds for 2 hrs followed by replacement with fresh media containing compounds and measured after 48 hrs by MTT assay. The class given is functional, organism-based. The essentials: as §1

Data set [20] relates to Zika virus. The experiment in a line: Antiviral activity against ZIKV FLR infected in Vero cells assessed as reduction in number of viral RNA copies by qRT-PCR analysis. The class given is functional, organism-based. The conditions noted are these: dose 0.3-10 µM. The essentials:
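Viral RNA measured in cell supernatant after compound treatment. Copies/mL calculated from a standard curve.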

Data set [21] has as its system dengue virus type 2. In words: Antiviral activity against Dengue virus serotype 2 K0049 infected in Vero cells assessed as inhibition of viral replication pretreated for 2 hrs followed by replacement with fresh medium containing compound and measured after 48 hrs by MTT assay. Type of data set: functional, organism-based. The essentials:
as §1

Data set [22] concerns Zika virus. The experiment in a line: Antiviral activity against ZIKV […] infected in Vero cells assessed as reduction in viral titer at 1 uM preinoculated virus for 2 hrs with cells followed by washout of unattached viruses and further incubated with compound for 46 hrs starting from 2 hrs post washout by MTT assay relative to control. The class given is functional. Set-up: scale not given: the % may be the effect or the level left. The essentials:
as §3

Activity calls are given as the source filed them. The rule behind the calls is not given here.

As to `COc1cccc(/C=C/c2nc3ccc(N4CCOCC4)cc3c(=O)n2-c2cccc(C(C)(C)C)c2)n1`, the 50% effective concentration (EC50) in data set [1] came out at 120 nM; in data set [6] it was 100 nM; in data set [8], 86 nM; in data set [18] it was 230 nM; in data set [19], 180 nM; in data set [21] it was 210 nM. For the same molecule, the Activity is more than 99.9% in data set [2]; 68% in data set [10]; 68% in data set [14]; “Dose-Dependent Effect” in data set [20]; 68% in [22]. For the same molecule, the result in data set [3], in data set [7], in data set [11] and in data set [17] was Active. Also, the inhibition at 3 µM in [4] was 99%. Further, the CC50 in [5] is more than 20000 nM. Moreover, the inhibition at 1 µM was determined as 97% in data set [9] and 90% in data set [16]. For the same molecule, the inhibition at 10 µM in data set [12] was 99.9%; in data set [13], more than 99.9%. Further, the inhibition at 0.3 µM in data set [15] was 90%.

For orientation: EC50 means the concentration that produces a half-maximal response. By inhibition is commonly meant the percentage by which the read-out fell short of the control. One may read the CC50 as the concentration giving 50% cytotoxicity.
